In test [1] the test system is LNCaP. Put plainly: Antiproliferative activity was determined by colorimetric MTS assay in LNCaP cells after 72 hr of incubation with compounds (1-100 uM); Not active at 100 uM. It counts as functional, cell-based, Homo sapiens. Put shortly: (§1)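 LNCaP cells exposed 72 h to compounds (1–100 μM). Proliferation read by colorimetric MTS assay. IC50 is the concentration giving 50% inhibition of cell proliferation. Mean ± SD of three independent experiments.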
A general note: Tetrazolium dyes change colour on reduction, which living cells bring about.

The subject of test [2] is LNCaP. Put plainly: Antioxidant activity against formation of ROS was determined in t-BuOOH treated LNCaP cells after 24 hr of incubation with compounds (1-100 uM); Not active at 100 uM. It counts as functional, cell-based, Homo sapiens.
Test [3] concerns the target T1, Alpha-1A adrenergic receptor (Rattus norvegicus, UniProt P43140).
T1 sequence (P43140 whole entry): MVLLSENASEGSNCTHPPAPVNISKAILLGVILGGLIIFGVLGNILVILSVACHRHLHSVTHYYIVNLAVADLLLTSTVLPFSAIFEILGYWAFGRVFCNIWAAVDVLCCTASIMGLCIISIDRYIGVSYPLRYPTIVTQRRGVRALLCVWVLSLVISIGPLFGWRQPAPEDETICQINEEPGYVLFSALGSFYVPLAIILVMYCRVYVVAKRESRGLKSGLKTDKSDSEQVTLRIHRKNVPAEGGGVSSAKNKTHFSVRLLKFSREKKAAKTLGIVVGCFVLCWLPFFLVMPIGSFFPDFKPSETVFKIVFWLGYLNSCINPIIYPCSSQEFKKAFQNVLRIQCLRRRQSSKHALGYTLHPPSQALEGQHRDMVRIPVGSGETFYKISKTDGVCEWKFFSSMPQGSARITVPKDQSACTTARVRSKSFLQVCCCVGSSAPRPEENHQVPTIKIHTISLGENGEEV
Kind of test: Blocking activity was assessed by antagonism of (-)-noradrenaline induced contraction of rat prostatic vas deferens (alpha1A adrenoceptor). It counts as functional, tissue-based. As to conditions: read-out: pA2 (converted); call rule not given here.

The target in test [4] is T2, Alpha-1D adrenergic receptor (Homo sapiens, UniProt P25100).
T2 sequence (P25100 whole entry): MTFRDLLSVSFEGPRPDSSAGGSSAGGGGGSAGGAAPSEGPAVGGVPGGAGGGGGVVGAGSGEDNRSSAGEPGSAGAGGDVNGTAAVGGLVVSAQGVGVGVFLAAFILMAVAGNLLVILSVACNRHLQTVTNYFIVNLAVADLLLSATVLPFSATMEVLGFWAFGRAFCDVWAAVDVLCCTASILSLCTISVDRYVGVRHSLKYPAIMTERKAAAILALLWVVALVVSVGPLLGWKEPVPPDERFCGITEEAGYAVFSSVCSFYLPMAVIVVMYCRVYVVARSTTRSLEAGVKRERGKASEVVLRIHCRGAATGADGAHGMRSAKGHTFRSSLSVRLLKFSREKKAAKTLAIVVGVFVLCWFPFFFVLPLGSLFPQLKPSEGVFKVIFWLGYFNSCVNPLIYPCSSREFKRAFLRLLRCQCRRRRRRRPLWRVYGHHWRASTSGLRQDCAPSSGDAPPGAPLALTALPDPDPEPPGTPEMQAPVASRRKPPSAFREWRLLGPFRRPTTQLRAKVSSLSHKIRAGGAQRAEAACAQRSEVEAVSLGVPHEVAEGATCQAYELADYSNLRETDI
Put plainly: Equilibrium dissociation constant was evaluated by radio-receptor binding assays using [3H]prazosin to label cloned human alpha 1d expressed in CHO cells. It counts as cell-based.

The target in test [5] is T3, Alpha-1B adrenergic receptor (Homo sapiens, UniProt P35368).
T3 sequence (P35368 whole entry): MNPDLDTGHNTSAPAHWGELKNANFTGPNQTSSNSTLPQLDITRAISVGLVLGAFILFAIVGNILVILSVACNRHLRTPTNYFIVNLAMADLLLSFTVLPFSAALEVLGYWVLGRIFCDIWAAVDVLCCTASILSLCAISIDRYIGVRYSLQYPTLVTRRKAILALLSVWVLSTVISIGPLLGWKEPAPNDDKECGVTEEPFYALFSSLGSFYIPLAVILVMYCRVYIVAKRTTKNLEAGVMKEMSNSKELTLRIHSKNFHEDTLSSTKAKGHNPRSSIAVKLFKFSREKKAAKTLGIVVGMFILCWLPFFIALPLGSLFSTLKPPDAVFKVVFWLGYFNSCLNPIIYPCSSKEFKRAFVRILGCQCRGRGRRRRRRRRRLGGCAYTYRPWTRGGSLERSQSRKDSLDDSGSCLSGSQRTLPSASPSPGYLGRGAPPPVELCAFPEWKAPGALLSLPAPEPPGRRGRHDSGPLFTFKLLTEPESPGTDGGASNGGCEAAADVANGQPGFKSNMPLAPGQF
Kind of test: Equilibrium dissociation constant was evaluated by radio-receptor binding assays using [3H]prazosin to label cloned human alpha 1b expressed in CHO cells. It counts as cell-based.

Test [6] concerns the target T4, Alpha-1D adrenergic receptor (Rattus norvegicus, UniProt P23944).
T4 sequence (P23944 whole entry): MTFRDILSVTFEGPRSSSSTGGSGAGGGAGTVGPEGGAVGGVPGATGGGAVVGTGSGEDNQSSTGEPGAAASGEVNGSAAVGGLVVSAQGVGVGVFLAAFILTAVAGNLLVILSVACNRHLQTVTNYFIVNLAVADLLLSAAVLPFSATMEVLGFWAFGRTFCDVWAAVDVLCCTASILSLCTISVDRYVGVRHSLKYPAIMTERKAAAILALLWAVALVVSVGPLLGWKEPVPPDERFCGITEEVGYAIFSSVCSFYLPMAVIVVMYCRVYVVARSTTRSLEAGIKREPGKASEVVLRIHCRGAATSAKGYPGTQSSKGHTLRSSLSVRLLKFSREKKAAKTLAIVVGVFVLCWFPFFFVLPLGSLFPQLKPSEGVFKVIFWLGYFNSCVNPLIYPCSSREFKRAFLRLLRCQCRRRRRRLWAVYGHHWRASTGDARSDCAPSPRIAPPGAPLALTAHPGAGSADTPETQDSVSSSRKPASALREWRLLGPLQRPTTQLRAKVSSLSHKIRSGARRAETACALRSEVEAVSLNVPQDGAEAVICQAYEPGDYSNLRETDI
Put plainly: Blocking activity was assessed by antagonism of (-)-noradrenaline induced contraction of rat thoracic aorta (Alpha-1D adrenoceptor). It counts as functional, tissue-based. Particulars: read-out: pA2 (converted).

Test [7] has as its target T5, Alpha-1B adrenergic receptor (Rattus norvegicus, UniProt P15823).
T5 sequence (P15823 whole entry): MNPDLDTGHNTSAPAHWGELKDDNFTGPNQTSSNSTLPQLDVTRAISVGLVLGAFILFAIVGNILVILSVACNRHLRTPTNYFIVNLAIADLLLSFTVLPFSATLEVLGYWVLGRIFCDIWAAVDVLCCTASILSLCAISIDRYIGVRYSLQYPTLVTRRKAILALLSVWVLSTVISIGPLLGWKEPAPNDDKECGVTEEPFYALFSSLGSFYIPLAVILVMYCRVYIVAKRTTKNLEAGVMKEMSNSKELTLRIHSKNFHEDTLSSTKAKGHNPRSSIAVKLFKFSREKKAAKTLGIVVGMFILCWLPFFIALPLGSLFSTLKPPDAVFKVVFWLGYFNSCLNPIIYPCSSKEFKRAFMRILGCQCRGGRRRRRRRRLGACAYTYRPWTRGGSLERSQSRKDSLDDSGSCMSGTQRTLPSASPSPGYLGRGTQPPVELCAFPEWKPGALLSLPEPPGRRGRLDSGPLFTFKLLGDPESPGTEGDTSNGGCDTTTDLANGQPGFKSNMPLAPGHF
Kind of test: Blocking activity was assessed by antagonism of (-)-phenylephrine induced contraction of rat spleen (alpha1B adrenoceptor). It counts as functional, tissue-based. Particulars: read-out: pA2 (converted).

Test [8] deals with T6, Alpha-1A adrenergic receptor (Homo sapiens, UniProt P35348).
T6 sequence (P35348 whole entry): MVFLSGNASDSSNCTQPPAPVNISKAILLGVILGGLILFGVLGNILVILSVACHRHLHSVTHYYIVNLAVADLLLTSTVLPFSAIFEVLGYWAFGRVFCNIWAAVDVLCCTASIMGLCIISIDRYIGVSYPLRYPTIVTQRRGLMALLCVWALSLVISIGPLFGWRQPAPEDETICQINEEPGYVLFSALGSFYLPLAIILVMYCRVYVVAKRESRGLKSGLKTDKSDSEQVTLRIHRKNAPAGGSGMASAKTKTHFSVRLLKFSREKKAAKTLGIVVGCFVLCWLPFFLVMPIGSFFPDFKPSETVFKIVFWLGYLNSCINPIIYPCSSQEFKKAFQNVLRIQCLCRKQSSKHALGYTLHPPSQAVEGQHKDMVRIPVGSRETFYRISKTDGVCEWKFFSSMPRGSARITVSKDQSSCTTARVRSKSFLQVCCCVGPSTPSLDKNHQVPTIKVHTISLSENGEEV
Put plainly: Equilibrium dissociation constant was evaluated by radio-receptor binding assays using [3H]prazosin to label cloned human alpha 1a expressed in CHO cells. It counts as cell-based.

The test system of test [9] is LNCaP. Put plainly: Antioxidant activity against formation of ROS was determined in t-BuOOH treated LNCaP cells after 24 hr of incubation with compounds (1-100 uM). It counts as functional, cell-based. As to conditions: Homo sapiens.
Test [10] deals with LNCaP. Kind of test: Antiproliferative activity was determined by colorimetric MTS assay in LNCaP cells after 72 hr of incubation with compounds (1-100 uM). As to conditions: Homo sapiens. It counts as functional, cell-based. Put shortly:
as §1

For test [11], the system named is LNCaP. Kind of test: Antiproliferative activity in MTS assay in LNCaP cells after 72 hr at 1-100 uM; Inactive at 100 uM. It counts as functional, cell-based, Homo sapiens. Put shortly:
as §1

For test [12], the system named is LNCaP. Kind of test: Antioxidant activity against t-BuOOH induced ROS formation in LNCaP cells after 24 hr at 1-100 uM; Inactive at 100 uM. It counts as functional, cell-based, Homo sapiens.

Data on eight compounds can be found in ChEMBL document CHEMBL1139490, “Design, synthesis, and biological evaluation of prazosin-related derivatives as multipotent compounds” (J Med Chem, 2005).

A value given as a limit tells only on which side of the number the result lay.

For `COc1cc2nc(N3CCNCC3)nc(N)c2cc1OC` [AMINODIMETHOXYQUINAZOLINYLPIPERAZINE], the IC50 entry in the test on LNCaP [1] and in the test with LNCaP [2] was “Not Active” in each case.
As to `COc1cc2nc(N3CCN(C(=O)CCCCC4CCSS4)CC3)nc(N)c2cc1OC` (stereo not drawn), the results for the Kb in test [3], in test [6] and in test [7] were 64.6 nM, 12 nM and 40.7 nM, respectively. Besides, the inhibition constant Ki – broadly, the equilibrium dissociation constant of an inhibitor or competing ligand from its target – in test [4] was 0.891 nM; in test [5], 1.26 nM; in test [8], 1.41 nM. The results for the concentration for half-maximal inhibition (IC50) entry in the test with LNCaP [1] and with LNCaP [9] were “Not Active” and 83500 nM, respectively.
On to `COc1cc2nc(N3CCN(C(=O)CC4CCSS4)CC3)nc(N)c2cc1OC` (stereo not drawn), for which the Kb in test [3] is 1 nM; in test [6], 0.912 nM; in [7] it was 1.02 nM. In addition, the figures for the Ki in test [4], in test [5] and in test [8] were 0.389 nM, 0.309 nM and 0.288 nM, respectively. The IC50 (in general, the concentration that gives 50% inhibition) with LNCaP [10] is 52600 nM; in the test with LNCaP [2], “Not Active”.
Turning to `COc1cc2nc(N3CCN(C(=O)c4ccco4)CC3)nc(N)c2cc1OC` [PRAZOSIN], the IC50 in the test on LNCaP [10] is 67500 nM; in the test on LNCaP [2] it was “Not Active”.
Regarding `COC1=CC(=O)c2ccccc2C1=O` [2-Methoxy-1,4-naphthoquinone], the IC50 entry in the test with LNCaP [11] and with LNCaP [12] was “Not Active” in each case.
Take `COc1cc2nc(N3CCN(C(=O)C4CCSS4)CC3)nc(N)c2cc1OC` (stereo not drawn): the Kb in test [3] was 18.6 nM; in test [6], 0.871 nM; in test [7], 1.74 nM. Further, the figures for the inhibition constant Ki in test [4], in [5] and in test [8] were 0.49 nM, 0.537 nM and 0.813 nM, respectively. Besides, the concentration for half-maximal inhibition (IC50) in the test on LNCaP [10] is 49600 nM; with LNCaP [2], “Not Active”.
`O=C(O)CCCCC1CCSS1` (stereo not drawn) [LIPOIC ACID, ALPHA]: the Kb in [3], in test [6] and in test [7] was over 10000 nM throughout. In addition, the concentration for half-maximal inhibition (IC50) result in the test on LNCaP [1] is “Not Active”; in the test on LNCaP [9], 54900 nM.
On to `COc1cc2nc(N3CCN(C4=CC(=O)c5ccccc5C4=O)CC3)nc(N)c2cc1OC`, for which the Kb in test [3] is 22.9 nM; in test [6], 0.891 nM; in test [7], 3.09 nM. Further, the Ki in [4] is 0.933 nM; in [5], 0.676 nM; in [8], 1.26 nM. In addition, the values for the IC50 with LNCaP [10] and with LNCaP [9] were 8820 nM and 2630 nM, respectively.
